Reference: ChEMBL document CHEMBL4602651, “Development of selective mono or dual PROTAC degrader probe of CDK isoforms” (Eur J Med Chem, 2020)
Active and inactive are the calls of the source. The calls are words filed in the database; no cut-off is given here.

Experiments:
[1] = system: PC-3; experiment: Induction of cell cycle arrest in human PC3 cells assessed as accumulation at G2/M phase at 1 uM after 48 hrs by propidium iodide staining based flow cytometry (reference value: 22.24%); format: functional
[2] = system: PC-3; experiment: Induction of cell cycle arrest in human PC3 cells assessed as accumulation at G2/M phase at 3 uM after 48 hrs by propidium iodide staining based flow cytometry (reference value: 22.24%); format: functional
[3] = system: PC-3; experiment: Induction of cell cycle arrest in human PC3 cells assessed as accumulation at S phase at 1 uM after 48 hrs by propidium iodide staining based flow cytometry (reference value: 17.96%); format: functional
[4] = target: CDK9/cyclin T1 (Homo sapiens, UniProt P50750); experiment: Inhibition of tracer K10 binding to NanoLuc-CDK9/Cyclin T1 (unknown origin) expressed in human HEK293 cells after 1 hr in presence of ATP by NanoBRET assay; format: cell-based
Sequence of CDK9/cyclin T1 (O60563 whole entry): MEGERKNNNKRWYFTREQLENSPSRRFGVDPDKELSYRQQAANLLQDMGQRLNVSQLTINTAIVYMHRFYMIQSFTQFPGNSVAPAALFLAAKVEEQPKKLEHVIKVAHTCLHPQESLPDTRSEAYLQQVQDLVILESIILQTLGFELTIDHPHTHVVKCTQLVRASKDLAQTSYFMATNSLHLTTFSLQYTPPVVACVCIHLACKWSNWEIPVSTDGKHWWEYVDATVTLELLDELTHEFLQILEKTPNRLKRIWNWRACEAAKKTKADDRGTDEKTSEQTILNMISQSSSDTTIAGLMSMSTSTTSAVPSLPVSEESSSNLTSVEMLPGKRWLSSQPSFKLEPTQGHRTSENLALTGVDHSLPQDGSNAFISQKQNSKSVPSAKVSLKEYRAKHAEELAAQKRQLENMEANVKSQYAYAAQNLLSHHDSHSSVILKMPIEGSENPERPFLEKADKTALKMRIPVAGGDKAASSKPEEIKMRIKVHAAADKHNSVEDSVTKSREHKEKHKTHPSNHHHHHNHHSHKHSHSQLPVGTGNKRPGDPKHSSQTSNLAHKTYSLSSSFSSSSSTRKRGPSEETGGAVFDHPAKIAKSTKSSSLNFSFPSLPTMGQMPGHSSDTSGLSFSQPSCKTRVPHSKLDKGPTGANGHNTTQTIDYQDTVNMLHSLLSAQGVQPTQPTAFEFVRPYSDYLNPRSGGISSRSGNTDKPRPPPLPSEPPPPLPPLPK
Sequence of CDK9/cyclin T1 (P50750 whole entry): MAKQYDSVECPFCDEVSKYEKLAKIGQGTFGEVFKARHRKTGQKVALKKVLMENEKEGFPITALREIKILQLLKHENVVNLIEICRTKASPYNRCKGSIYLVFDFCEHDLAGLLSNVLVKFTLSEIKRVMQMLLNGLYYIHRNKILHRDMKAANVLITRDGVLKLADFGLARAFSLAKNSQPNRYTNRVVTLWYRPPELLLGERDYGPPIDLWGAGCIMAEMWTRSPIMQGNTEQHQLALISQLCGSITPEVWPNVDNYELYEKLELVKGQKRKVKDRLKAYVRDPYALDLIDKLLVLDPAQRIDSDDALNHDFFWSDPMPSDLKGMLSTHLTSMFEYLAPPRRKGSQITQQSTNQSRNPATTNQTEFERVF
Outline: (§1)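 Cell-based target engagement run by a contract lab. HEK293 cells pretreated with NanoBRET Tracer K-10, then exposed to compound for 1 h with 10 µM ATP, and BRET signal read. 10-point, 3-fold dilutions from 1 µM. Staurosporine reference used 4-fold dilutions from 20 µM. IC50 from sigmoidal dose-response fit.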

[5] = system: PC-3; experiment: Induction of cell cycle arrest in human PC3 cells assessed as accumulation at G0/G1 phase at 3 uM after 48 hrs by propidium iodide staining based flow cytometry (reference value: 59.80%); format: functional
[6] = target: T1, Protein cereblon/Cyclin-dependent kinase 2/Cyclin-dependent kinase 9 (Homo sapiens, UniProt P24941+P50750+Q96SW2); experiment: Protac activity at CRBN/CDK2/CDK9 in AR-negative human PC3 cells assessed as induction of CDK2 protein degradation after 24 hrs by Western blot analysis; format: cell-based
Outline: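 PC-3 cells exposed to a degrader concentration series, then immunoblotted for CDK2 and CDK9 versus β-tubulin. The figure legend gives 24 h exposure. DC50 taken as mean of 2 determinations from densitometry.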

[7] = target: T1, Protein cereblon/Cyclin-dependent kinase 2/Cyclin-dependent kinase 9; experiment: Protac activity at CRBN/CDK2/CDK9 in AR-negative human PC3 cells assessed as CDK2 degradation at 250 nM preincubated with FN-1501 for 2 hrs and measured after 8 hrs by Western blot analysis; format: cell-based; conditions: PC-3
Outline: (§2)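 PC-3 cells pretreated 2 h with 5 µM DMSO, FN-1501, pomalidomide or MG-132, then exposed to degrader at 250 nM for 8 h. Lysates probed for CDK2 and CDK9, β-tubulin as loading control. 50 µg protein per lane, 10% SDS-PAGE, chemiluminescent detection.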

[8] = target: CDK2/Cyclin A2 (Homo sapiens, UniProt P24941); experiment: Inhibition of tracer K10 binding to NanoLuc-CDK2/Cyclin A (unknown origin) expressed in human HEK293 cells after 1 hr in presence of ATP by NanoBRET assay; format: cell-based; outline: as §1
[9] = target: Protein cereblon/Cyclin-dependent kinase 9 (Homo sapiens) (UniProt P50750+Q96SW2); experiment: Protac activity at CRBN/CDK9 in AR-negative human PC3 cells assessed as induction of CDK9 protein degradation at 50 nM after 12 hrs by Western blot analysis; format: cell-based; conditions: PC-3
Sequence of Protein cereblon/Cyclin-dependent kinase 9 (Homo sapiens) (P50750 whole entry, looked up): as the sequence (P50750 whole entry) above
Sequence of Protein cereblon/Cyclin-dependent kinase 9 (Homo sapiens) (Q96SW2 whole entry, looked up): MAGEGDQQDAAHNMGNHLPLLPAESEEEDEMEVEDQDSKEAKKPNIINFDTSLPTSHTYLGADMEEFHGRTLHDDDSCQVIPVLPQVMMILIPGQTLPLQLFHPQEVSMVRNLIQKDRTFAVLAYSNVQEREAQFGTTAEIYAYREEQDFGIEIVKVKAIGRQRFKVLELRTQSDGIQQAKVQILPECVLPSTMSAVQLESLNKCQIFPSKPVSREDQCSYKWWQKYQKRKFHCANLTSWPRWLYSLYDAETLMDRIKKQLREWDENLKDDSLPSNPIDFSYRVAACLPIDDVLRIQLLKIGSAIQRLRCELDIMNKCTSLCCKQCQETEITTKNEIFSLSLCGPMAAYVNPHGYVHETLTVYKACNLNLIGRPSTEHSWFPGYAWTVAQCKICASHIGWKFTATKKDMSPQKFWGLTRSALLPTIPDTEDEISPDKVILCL
Outline: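 PC-3 cells (DMEM/F12 1:1, 10% FBS, 1% pen/strep, 37 °C, 5% CO2) plated at 5 × 10^5 per well, exposed to compound for 12 h. RIPA lysates with protease inhibitors; 50 µg total protein run on 10% SDS-PAGE, transferred to PVDF, blocked in 5% milk/TBS-T. Probed with anti-CDK9 (1/1000), β-tubulin loading control, HRP secondary, chemiluminescence; bands scored as degradation detected or not.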

[10] = target: T1, Protein cereblon/Cyclin-dependent kinase 2/Cyclin-dependent kinase 9; experiment: Protac activity at CRBN/CDK2/CDK9 in AR-negative human PC3 cells assessed as CDK2 degradation at 250 nM preincubated with proteasome inhibitor MG132 for 2 hrs and measured after 8 hrs by Western blot analysis; format: cell-based; conditions: PC-3; outline: as §2
[11] = target: T1, Protein cereblon/Cyclin-dependent kinase 2/Cyclin-dependent kinase 9; experiment: Protac activity at CRBN/CDK2/CDK9 in human 22Rv1 cells assessed as CDK2 degradation at 0.25 to 10 uM after 12 hrs by Westernblot analysis; format: cell-based; conditions: CWR22R
Outline: (§3)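 22Rv1, HCT-116 (RPMI 1640, 10% FBS) and MCF-7 cells treated with degrader at indicated concentrations for 12 h. CDK2 and CDK9 blotted with β-tubulin loading control.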

[12] = system: PC-3; experiment: Induction of cell cycle arrest in human PC3 cells assessed as accumulation at S phase at 250 nM after 48 hrs by propidium iodide staining based flow cytometry (reference value: 17.96%); format: functional
[13] = target: T1, Protein cereblon/Cyclin-dependent kinase 2/Cyclin-dependent kinase 9; experiment: Protac activity at CRBN/CDK2/CDK9 in human HCT116 cells assessed as CDK9 degradation at 0.25 to 10 uM after 12 hrs by Westernblot analysis; format: cell-based; conditions: HCT-116; outline: as §3
[14] = target: T1, Protein cereblon/Cyclin-dependent kinase 2/Cyclin-dependent kinase 9; experiment: Protac activity at CRBN/CDK2/CDK9 in AR-negative human PC3 cells assessed as CDK9 degradation at 250 nM preincubated with pomalidomide for 2 hrs and measured after 8 hrs by Western blot analysis; format: cell-based; conditions: PC-3; outline: as §2
[15] = target: T1, Protein cereblon/Cyclin-dependent kinase 2/Cyclin-dependent kinase 9; experiment: Protac activity at CRBN/CDK2/CDK9 in AR-negative human PC3 cells assessed as CDK2 degradation at 250 nM preincubated with pomalidomide for 2 hrs and measured after 8 hrs by Western blot analysis; format: cell-based; conditions: PC-3; outline: as §2

O=C(CCC(=O)N1CCN(Cc2ccc(NC(=O)c3n[nH]cc3Nc3ncnc4[nH]ccc34)cc2)CC1)NCCNc1cccc2c1C(=O)N(C1CCC(=O)NC1=O)C2=O (stereo unspecified)
Activity [1]: 36.82%
Activity [2]: 36%
Activity [3]: 9.23%
IC50 [4]: 14.5 nM
Activity [5]: 52.76%
Activity ([6]; PC-3): Dose-dependent effect
DC50 ([6]; pc-3): 62 nM
Activity [7]: inactive
IC50 [8]: 7.42 nM
Activity [9]: Active
Activity [10]: inactive
Activity [11]: Active
Activity [12]: 27.72%
Activity [13]: Active
Activity [14]: inactive
Activity [15]: inactive
